Assay results reported in ChEMBL document CHEMBL3244179, “Potential inhibitors of S-adenosylmethionine-dependent methyltransferases. 7. Role of the ribosyl moiety in enzymatic binding of S-adenosyl-L-homocysteine and S-adenosyl-L-methionine” (J Med Chem, 1978).

Legend:
[1] = target: T1, Catechol O-methyltransferase (Rattus norvegicus) (UniProt P22734); experiment: Inhibition of Sprague-Dawley rat liver COMT at 2 mM by radiochemical technique
T1 sequence (whole entry): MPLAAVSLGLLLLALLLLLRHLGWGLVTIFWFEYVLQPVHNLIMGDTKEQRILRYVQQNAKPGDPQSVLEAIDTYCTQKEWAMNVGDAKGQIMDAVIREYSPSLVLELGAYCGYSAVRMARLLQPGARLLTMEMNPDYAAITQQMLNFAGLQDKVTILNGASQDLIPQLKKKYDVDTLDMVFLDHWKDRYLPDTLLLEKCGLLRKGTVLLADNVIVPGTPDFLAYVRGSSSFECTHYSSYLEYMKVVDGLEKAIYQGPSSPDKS
Method in brief: (§1)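 Rat liver COMT, purified by a published method, was tested with inhibitor at 0.2 or 2.0 mM, SAM-14CH3 (0.05 μCi, 1.0 mM final) and 3,4-dihydroxybenzoate (2.0 mM final) in buffer. Incubation was at 37 °C. Activity was measured radiochemically by extracting the radiolabeled methylated product.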

[2] = target: T1, Catechol O-methyltransferase (Rattus norvegicus); experiment: Inhibition of Sprague-Dawley rat liver COMT at 0.2 mM by radiochemical technique; method in brief: as §1
[3] = target: T2, Phenylethanolamine N-methyltransferase (Bos taurus) (UniProt P10938); experiment: Inhibition of bovine adrenal medulla PNMT at 0.2 mM by radiochemical technique
T2 sequence (whole entry): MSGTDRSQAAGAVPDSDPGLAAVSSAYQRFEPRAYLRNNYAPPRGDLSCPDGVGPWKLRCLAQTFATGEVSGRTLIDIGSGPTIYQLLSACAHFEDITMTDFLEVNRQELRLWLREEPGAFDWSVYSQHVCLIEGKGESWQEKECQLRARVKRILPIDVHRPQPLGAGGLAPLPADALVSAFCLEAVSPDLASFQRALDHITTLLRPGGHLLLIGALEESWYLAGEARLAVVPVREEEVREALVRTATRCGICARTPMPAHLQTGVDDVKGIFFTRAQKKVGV
Method in brief: (§2)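 Bovine adrenal medulla PNMT, purified by a published method, was tested with inhibitor at 0.2 or 2.0 mM, SAM-14CH3 (0.05 μCi, 1.0 mM final) and DL-β-phenylethanolamine (1.0 mM final) in buffer. Incubation was at 37 °C. Activity was measured radiochemically by extracting the labeled product.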

[4] = Retardation factor, Rf of the compound on silica gel GF containing 5% Na2HPO4 by chromatography; format: physicochemical
Method in brief: (§3)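 TLC plates carried a 250 μm silica gel GF layer. Spots were located visually under UV light, and with ninhydrin for amine-containing compounds.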

[5] = target: T3, Acetylserotonin O-methyltransferase (Bos taurus) (UniProt P10950); experiment: Inhibition of bovine pineal gland HIOMT at 2 mM by radiochemical technique
T3 sequence (whole entry): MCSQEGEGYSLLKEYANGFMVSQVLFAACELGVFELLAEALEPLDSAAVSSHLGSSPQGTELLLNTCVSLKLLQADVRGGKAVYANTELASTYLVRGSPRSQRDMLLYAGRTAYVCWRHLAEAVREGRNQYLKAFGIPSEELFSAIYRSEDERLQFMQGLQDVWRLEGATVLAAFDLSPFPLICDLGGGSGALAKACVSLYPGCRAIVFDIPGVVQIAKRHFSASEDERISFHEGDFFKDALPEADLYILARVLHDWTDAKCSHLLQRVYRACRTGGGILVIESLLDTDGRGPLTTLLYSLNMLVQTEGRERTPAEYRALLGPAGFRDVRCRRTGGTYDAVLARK
Method in brief: (§4)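 Bovine pineal gland HIOMT, purified by a published method, was tested with inhibitor at 0.2 or 2.0 mM, SAM-14CH3 (0.05 μCi, 1.0 mM final) and N-acetylserotonin (1.0 mM final) in buffer. Incubation was at 37 °C. Product formation was read radiochemically after extraction of the labeled product.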

[6] = target: T2, Phenylethanolamine N-methyltransferase (Bos taurus); experiment: Inhibition of bovine adrenal medulla PNMT at 2 mM by radiochemical technique; method in brief: as §2
[7] = target: Histamine N-methyltransferase (Cavia porcellus) (UniProt Q9EST2); experiment: Inhibition of guinea pig HMT at 2 mM by radiochemical technique
Sequence of Histamine N-methyltransferase (Cavia porcellus) (Q9EST2 whole entry): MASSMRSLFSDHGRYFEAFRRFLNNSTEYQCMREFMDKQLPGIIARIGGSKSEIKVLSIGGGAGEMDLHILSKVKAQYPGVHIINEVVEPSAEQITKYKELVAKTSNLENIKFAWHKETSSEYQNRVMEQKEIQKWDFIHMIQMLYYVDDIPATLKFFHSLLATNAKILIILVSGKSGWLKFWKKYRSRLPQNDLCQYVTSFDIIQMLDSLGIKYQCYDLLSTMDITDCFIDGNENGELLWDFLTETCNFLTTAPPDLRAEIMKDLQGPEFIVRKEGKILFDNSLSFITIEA
Method in brief: (§5)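 HMT from guinea pig brain, purified by a published method, was tested with inhibitor at 0.2 or 2.0 mM, SAM-14CH3 (0.05 μCi, 1.0 mM final) and histamine (1.0 mM final) in buffer. Incubation was at 37 °C. Activity was measured radiochemically by extracting the radiolabeled product.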

[8] = Retardation factor, Rf of the compound on silica gel GF containing EtOH-HOAc-H2O (20:2:2)/0.1 M phosphate buffer at 7.4 by chromatography; format: physicochemical; conditions: pH 7.4; method in brief: as §3
[9] = target: Histamine N-methyltransferase (Cavia porcellus) (UniProt Q9EST2); experiment: Inhibition of guinea pig HMT at 0.2 mM by radiochemical technique; method in brief: as §5
[10] = target: T3, Acetylserotonin O-methyltransferase (Bos taurus); experiment: Inhibition of bovine pineal gland HIOMT at 0.2 mM by radiochemical technique; method in brief: as §4
[11] = target: T1, Catechol O-methyltransferase (Rattus norvegicus); experiment: Inhibition of Sprague-Dawley rat liver COMT at 1 mM by radiochemical technique
[12] = target: T3, Acetylserotonin O-methyltransferase (Bos taurus); experiment: Inhibition of bovine pineal gland HIOMT at 1 mM by radiochemical technique
[13] = target: T2, Phenylethanolamine N-methyltransferase (Bos taurus); experiment: Inhibition of bovine adrenal medulla PNMT at 1 mM by radiochemical technique
[14] = target: Histamine N-methyltransferase (Cavia porcellus) (UniProt Q9EST2); experiment: Inhibition of guinea pig HMT at 0.4 mM by radiochemical technique
[15] = target: T3, Acetylserotonin O-methyltransferase (Bos taurus); experiment: Inhibition of bovine pineal gland HIOMT at 0.4 mM by radiochemical technique
[16] = target: T2, Phenylethanolamine N-methyltransferase (Bos taurus); experiment: Inhibition of bovine adrenal medulla PNMT at 0.4 mM by radiochemical technique
[17] = target: Histamine N-methyltransferase (Cavia porcellus) (UniProt Q9EST2); experiment: Inhibition of guinea pig HMT at 1 mM by radiochemical technique
[18] = target: T1, Catechol O-methyltransferase (Rattus norvegicus); experiment: Inhibition of Sprague-Dawley rat liver COMT at 0.4 mM by radiochemical technique

Compound: Nc1ncnc2c1ncn2[C@@H]1O[C@H](CSCC(N)C(=O)O)[C@@H](O)[C@H]1O (single isomer, unassigned)
- inhibition [1]: 5%
- inhibition [2]: 0%
- inhibition [3]: 11%
- Rf [4]: 0.74
- inhibition [5]: 33%
- inhibition [6]: 27%
- inhibition [7]: 43%
- Rf [8]: 0.79
- inhibition [9]: 14%
- inhibition [10]: 12%

Compound: Nc1ncnc2c1ncn2[C@@H](CO)O[C@@H](CO)CSCC[C@H](N)C(=O)O
- inhibition [1]: 25%
- inhibition [2]: 2%
- inhibition [3]: 0%
- Rf [4]: 0.65
- inhibition [5]: 6%
- inhibition [6]: 0%
- inhibition [7]: 0%
- Rf [8]: 0.72
- inhibition [9]: 0%
- inhibition [10]: 0%

Compound: C[S+](CC[C@@H](N)C(=O)O)C[C@H](CO)O[C@H](CO)n1cnc2c(N)ncnc21 (some centres undefined)
- inhibition [1]: 14%
- inhibition [2]: 7%
- inhibition [3]: 1%
- Rf [4]: 0.46
- inhibition [5]: 8%
- inhibition [6]: 21%
- inhibition [7]: 0%
- Rf [8]: 0.11
- inhibition [9]: 0%
- inhibition [10]: 0%

Compound: Nc1nnnc2c1ncn2[C@@H]1O[C@H](CSCCC(N)C(=O)O)[C@@H](O)[C@H]1O (single isomer, unassigned)
- inhibition [11]: 6%
- Rf [4]: 0.7
- inhibition [12]: 39%
- inhibition [13]: 58%
- inhibition [14]: 0%
- inhibition [15]: 23%
- inhibition [16]: 38%
- inhibition [17]: 8%
- Rf [8]: 0.79
- inhibition [18]: 3%

Compound: Nc1ncnc2c1ncn2[C@@H]1O[C@H](CSCCC(N)C(=O)O)[C@@H](O)[C@H]1O (single isomer, unassigned)
- inhibition [1]: 22%
- inhibition [2]: 5%
- inhibition [3]: 14%
- inhibition [5]: 6%
- inhibition [6]: 32%
- inhibition [7]: 99%
- inhibition [9]: 73%
- inhibition [10]: 1%

Compound: Nc1ncnc2c1nnn2[C@@H](CO)O[C@@H](CO)CSCC[C@@H](N)C(=O)O
- inhibition [1]: 17%
- inhibition [2]: 0%
- inhibition [3]: 0%
- Rf [4]: 0.69
- inhibition [5]: 31%
- inhibition [6]: 10%
- inhibition [7]: 0%
- Rf [8]: 0.58
- inhibition [9]: 0%
- inhibition [10]: 12%

Compound: Nc1ncnc2c1ncn2[C@@H](CO)O[C@@H](CO)CSCC[C@@H](N)C(=O)O
- inhibition [1]: 26%
- inhibition [2]: 0%
- inhibition [3]: 8%
- Rf [4]: 0.65
- inhibition [5]: 26%
- inhibition [6]: 16%
- inhibition [7]: 19%
- Rf [8]: 0.72
- inhibition [9]: 0%
- inhibition [10]: 9%

Compound: Nc1nnnc2c1ncn2[C@@H](CO)O[C@@H](CO)CSCC[C@@H](N)C(=O)O
- inhibition [1]: 5%
- inhibition [2]: 4%
- inhibition [3]: 0%
- Rf [4]: 0.69
- inhibition [5]: 25%
- inhibition [6]: 15%
- inhibition [7]: 0%
- Rf [8]: 0.66
- inhibition [9]: 0%
- inhibition [10]: 18%

Compound: Nc1ncnc2c1nnn2[C@@H]1O[C@H](CSCCC(N)C(=O)O)[C@@H](O)[C@H]1O (single isomer, unassigned)
- Rf [4]: 0.71
- inhibition [5]: 89%
- Rf [8]: 0.72
- inhibition [10]: 49%

Compound: C[S+](CC[C@H](N)C(=O)[O-])C[C@H]1O[C@@H](n2cnc3c(N)ncnc32)[C@H](O)[C@@H]1O (some centres undefined) [ADEMETIONINE]
- Rf [4]: 0.34
- Rf [8]: 0.2

Compound: Nc1ncnc2c1ncn2[C@@H]1O[C@H](CSCC[C@H](N)C(=O)O)[C@@H](O)[C@H]1O [S-ADENOSYLHOMOCYSTEINE]
- inhibition [1]: 87%
- inhibition [2]: 39%
- inhibition [3]: 49%
- Rf [4]: 0.73
- inhibition [5]: 94%
- inhibition [6]: 92%
- inhibition [7]: 89%
- Rf [8]: 0.73
- inhibition [9]: 40%
- inhibition [10]: 71%

Compound: Nc1ncnc2c1ncn2[C@@H](CO)O[C@@H](CO)CSC[C@@H](N)C(=O)O
- inhibition [1]: 12%
- inhibition [2]: 0%
- inhibition [3]: 10%
- Rf [4]: 0.63
- inhibition [5]: 0%
- inhibition [6]: 15%
- inhibition [7]: 3%
- Rf [8]: 0.75
- inhibition [9]: 0%
- inhibition [10]: 0%

Compound: Nc1ncnc2c1ncn2[C@@H]1O[C@H](C[S+]([O-])CC[C@@H](N)C(=O)O)[C@@H](O)[C@H]1O (some centres undefined)
- inhibition [1]: 42%
- inhibition [2]: 14%
- inhibition [3]: 10%
- Rf [4]: 0.72
- inhibition [5]: 0%
- inhibition [6]: 22%
- inhibition [7]: 9%
- Rf [8]: 0.74
- inhibition [9]: 0%
- inhibition [10]: 0%

Compound: Nc1ncnc2c1ncn2[C@@H](CO)O[C@@H](CO)C[S+]([O-])CC[C@@H](N)C(=O)O (some centres undefined)
- inhibition [1]: 22%
- inhibition [2]: 5%
- inhibition [3]: 9%
- Rf [4]: 0.6
- inhibition [5]: 16%
- inhibition [6]: 17%
- inhibition [7]: 0%
- Rf [8]: 0.74
- inhibition [9]: 0%
- inhibition [10]: 7%
